From the array DNA melting data of Ke et al. (doi:10.1101/2024.01.08.574731) come the findings set out here.

Series [1] in a line: folding enthalpy; higher = less favourable; fluorescence melt of hairpins on a sequencing array, two-state fit. The settings on record: sodium 0.088 M. The gist of the method: (§1)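 With Cy3 and quencher oligos annealed, library hairpins on a sequenced MiSeq flow cell were imaged for Cy3 fluorescence in 50 mM Na-HEPES pH 8.0, 25 mM NaCl, in 2.5 °C steps up to 60 °C. Melting temperature and folding enthalpy were derived from bootstrapped two-state fits of signals normalised to pre-quench Cy3 and to control constructs. Four replicates were combined by inverse variance, with fitted temperatures raised by 9.35 °C to match UV melts.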

Series [2] can be described thus: melting temperature; fluorescence melt of hairpins on a sequencing array, two-state fit, raised by 9.35 °C to match UV melts. The settings on record: sodium 0.088 M. The gist of the method:
as §1

Regarding GCTGGGCGAAAGCCTCGC ((..(((....)))..)), the folding enthalpy in series [1] is -14.9 kcal/mol. The Tm in series [2] was 44.6 °C.
Turning to GTGATTGGAAACAGTCAC ((((.((....)).)))), the folding enthalpy in series [1] was -36.6 kcal/mol. Besides, the Tm in series [2] is 45.4 °C.
For GCATGGCGAAAGCGTTGC (((..((....))..))) the same measures were -21.5 kcal/mol and 48 °C.
As to GTTAGACGAAAGTCAAC (((.(((....)))))), the folding enthalpy in series [1] is -13.4 kcal/mol. In addition, in series [2], the Tm stood at 43 °C.
For GCCGAGCGAAAGCTGGGC (((.(((....))).))) the same measures were -30 kcal/mol and 68 °C.
The corresponding values for GCACCGCGAAAGCTTTGC (((..((....))..))) are -12 kcal/mol and 36.2 °C.
Turning to GCGAAACGAAAGTTACGC (((.(((....))).))), in series [1], the folding enthalpy is -40.1 kcal/mol. Besides, the Tm in series [2] stood at 58.6 °C.
On to GCGGAATTCCGC ((((....)))), for which, in series [1], the folding enthalpy is -36.5 kcal/mol. Also, the Tm in series [2] was 56.3 °C.
For the sequence GCCGGGCGAAAGCGCAGC ((.(.((....)).).)), the folding enthalpy in series [1] was -13.2 kcal/mol. Further, the Tm in series [2] was found to be 43.3 °C.
For GATCGCTGAGGCGATC ((((((....)))))) the same measures were -38.1 kcal/mol and 68.5 °C.
Regarding GGTCGTGAAAACGACC ((((((....)))))), the folding enthalpy in series [1] was -34.3 kcal/mol. Moreover, the Tm in series [2] was 69.2 °C.
Consider GACCACGAAAGTGCTGTC ((((((....)))..))), for which, in series [1], the folding enthalpy is -17.2 kcal/mol. Besides, the Tm in series [2] was 34 °C.
Take GGCTCACGAAAGTGCGCC (((.(((....))).))): the folding enthalpy in series [1] was -50.9 kcal/mol. Moreover, in series [2], the Tm was determined as 58.4 °C.
Turning to GACCATACGAAAGTAGTC (((..(((....)))))), the folding enthalpy in series [1] was -9.93 kcal/mol. In addition, the Tm in series [2] was 25.7 °C.
As for GTGCCGTCGAAAGACCAC (((..(((....)))))), in series [1], the folding enthalpy is -6.11 kcal/mol. Also, in series [2], the Tm worked out at 49.7 °C.
GGACACGAAAGTGAATCC ((((((....)))..))): in series [1], the folding enthalpy was -15.9 kcal/mol. In addition, the Tm in series [2] was found to be 32.9 °C.
For GATCCTGCACAGGATC ((((((....)))))) the same measures were -47.2 kcal/mol and 58.9 °C.
Consider GTTTGGCGAAAGCCTAAC (((.(((....))).))), for which the folding enthalpy in series [1] is -21.8 kcal/mol. The Tm in series [2] is 51 °C.
As for GTCCTGCGAAAGCAAGAC (((.(((....))).))), the folding enthalpy in series [1] is -23.3 kcal/mol. Besides, the Tm in series [2] came out at 48.1 °C.
For GTCCCCGGAAACAGGGAC (((((.(....).))))), in series [1], the folding enthalpy was -39.9 kcal/mol. For the same sequence, the Tm in series [2] stood at 48.6 °C.
Consider GTGACATCGAAAGATCAC (((..(((....)))))), for which the folding enthalpy in series [1] was -16.2 kcal/mol. For the same sequence, in series [2], the Tm amounted to 33 °C.
Turning to GATCCATCTCTGGATC ((((((....)))))), the folding enthalpy in series [1] is -39.6 kcal/mol. The Tm in series [2] worked out at 50.4 °C.
In the case of GAATGGGGAAACCCATTC (((((((....))))))), the folding enthalpy in series [1] was -33.7 kcal/mol. In series [2], the Tm came out at 57.6 °C.
Take GTCACGCGAAAGCGAGAC (((.(((....))).))): in series [1], the folding enthalpy was -17.5 kcal/mol. Further, in series [2], the Tm was found to be 60.1 °C.
For GTTAGGCGAAAGCCGAAC (((.(((....))).))) the same measures were -19.6 kcal/mol and 55.9 °C.
For GTGCGAACGAAAGTTCAC (((..(((....)))))) the same measures were -12.1 kcal/mol and 53.3 °C.
GTCACGGGAAACCGTGAC (((((((....))))))): the folding enthalpy in series [1] is -35.5 kcal/mol. Further, the Tm in series [2] amounted to 68.9 °C.
GGTCCCGAAAGGGGAACC ((((((....)))..))): in series [1], the folding enthalpy is -17.2 kcal/mol. Moreover, the Tm in series [2] stood at 48.5 °C.
Consider GCGGTACGAAAGTAACGC (((.(((....))).))), for which, in series [1], the folding enthalpy is -38.8 kcal/mol. Besides, in series [2], the Tm is 67.7 °C.
For GTGATACGAAAGTACAC (((.(((....)))))) the same measures were -25.8 kcal/mol and 43.7 °C.
Consider GCGTTACACGC ((((...)))), for which, in series [1], the folding enthalpy is -19.8 kcal/mol. In series [2], the Tm came to 58.1 °C.
As to GTGCCCGAAAGGGGCCAC ((((((....)))..))), in series [1], the folding enthalpy is -10.9 kcal/mol. In addition, the Tm in series [2] came out at 47.7 °C.
Turning to GCCTGAGGAAACTTAGGC ((((.((....)).)))), in series [1], the folding enthalpy was -31.2 kcal/mol. For the same sequence, the Tm in series [2] turned out to be 48.8 °C.
For the sequence GCACTGCGAAAGCATCGC ((..(((....)))..)), the folding enthalpy in series [1] is -12.8 kcal/mol. Also, in series [2], the Tm was found to be 39.5 °C.
Consider GATTTCGGAAACGAAACC (.(((((....))))).), for which the folding enthalpy in series [1] is -19.6 kcal/mol. For the same sequence, the Tm in series [2] came to 35.8 °C.
The corresponding values for GTCAACCCGAAAGGGGAC (((..(((....)))))) are -15 kcal/mol and 41.8 °C.
As for GATCCCCATGGGATC ((((((...)))))), the folding enthalpy in series [1] was -37.5 kcal/mol. Also, the Tm in series [2] amounted to 63 °C.
For GACTGGGGAAACTCAGTC (((((.(....).))))) the same measures were -40.5 kcal/mol and 49.9 °C.
Take GATCTCTTCGGAGATC ((((((....)))))): the folding enthalpy in series [1] was -42.6 kcal/mol. In addition, in series [2], the Tm amounted to 54.5 °C.
Take GAGCCACGAAAGTGTCTC (((.(((....))).))): in series [1], the folding enthalpy is -29 kcal/mol. Further, the Tm in series [2] turned out to be 50 °C.
In the case of GATCCCGTGCGGGATC ((((((....)))))), the folding enthalpy in series [1] was -35.8 kcal/mol. Moreover, the Tm in series [2] came to 66.3 °C.
For the sequence GGAGCCGGAAACAGCTCC (((((.(....).))))), in series [1], the folding enthalpy was -27.7 kcal/mol. The Tm in series [2] worked out at 51.3 °C.
Consider GGAGAGAAATCTCC (((((....))))), for which the folding enthalpy in series [1] is -18.4 kcal/mol. Besides, in series [2], the Tm is 45.1 °C.
Consider GATCGAAGCATCGATC ((((((....)))))), for which, in series [1], the folding enthalpy is -35.8 kcal/mol. Moreover, the Tm in series [2] is 51.2 °C.
Take GGCAAGGGAAACCTTGTC (.(((((....))))).): in series [1], the folding enthalpy is -31.7 kcal/mol. The Tm in series [2] came to 50.6 °C.
Consider GTACACGAAAGTGGTAC ((((((....))).))), for which, in series [1], the folding enthalpy was -17.9 kcal/mol. Also, in series [2], the Tm came out at 47.8 °C.
On to GATCAGATGCCTGATC ((((((....)))))), for which the folding enthalpy in series [1] was -23.8 kcal/mol. The Tm in series [2] was 48.4 °C.
For GATCACGTGGGTGATC ((((((....)))))) the same measures were -39.5 kcal/mol and 57.1 °C.
In the case of GGATCAGGAAACTGATTC (.(((((....))))).), the folding enthalpy in series [1] was -31.1 kcal/mol. Moreover, the Tm in series [2] came out at 44.4 °C.
As for GCTCTTGGAAACAAGGGC ((.((((....)))).)), in series [1], the folding enthalpy was -38.5 kcal/mol. Also, the Tm in series [2] was found to be 50.6 °C.
With GAGCAGGGAAACTTGCTC (((((.(....).))))), in series [1], the folding enthalpy is -32.1 kcal/mol. The Tm in series [2] was found to be 49 °C.
The corresponding values for GTGACCCGAAAGGGACAC (((.(((....))).))) are -40.2 kcal/mol and 61.8 °C.
Take CGCTGGCGGAAACGCGCG (((..(((....)))))): in series [1], the folding enthalpy is -19.5 kcal/mol. The Tm in series [2] was determined as 52.5 °C.
GATCTTCGCAAGATC ((((((...)))))): the folding enthalpy in series [1] was -33.7 kcal/mol. In series [2], the Tm turned out to be 45.4 °C.
For GGACCGCGAAAGCGATCC (((.(((....))).))) the same measures were -27.9 kcal/mol and 59 °C.
